# Experimental data published in ChEMBL document CHEMBL1148673, “Peptidomimetic C5a receptor antagonists with hydrophobic substitutions at the C-terminus: increased receptor specificity and in vivo activity” (Bioorg Med Chem Lett, 2006).
# Residues, ends and D or L forms follow the SMILES beside them.
# Legend:
# [1] = target: T1, C5a anaphylatoxin chemotactic receptor 1 (Homo sapiens) (UniProt P21730); assay: Agonist activity at human C5aR in CD88 transfected RBL cells at 286 uM; format: functional, cell-based
# T1 sequence (whole entry): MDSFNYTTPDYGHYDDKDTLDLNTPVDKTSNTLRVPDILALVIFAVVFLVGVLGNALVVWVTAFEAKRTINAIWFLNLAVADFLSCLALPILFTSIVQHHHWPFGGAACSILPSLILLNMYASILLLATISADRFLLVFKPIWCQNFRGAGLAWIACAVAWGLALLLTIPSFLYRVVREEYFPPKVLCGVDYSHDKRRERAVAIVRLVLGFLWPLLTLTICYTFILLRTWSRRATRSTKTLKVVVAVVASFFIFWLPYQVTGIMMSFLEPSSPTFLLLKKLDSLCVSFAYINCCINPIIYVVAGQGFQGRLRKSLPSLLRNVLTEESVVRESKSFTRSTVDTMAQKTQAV
# [2] = target: Melanocortin receptor 4 (Homo sapiens, UniProt P32245); assay: Binding affinity to MC4 receptor
# Chain of Melanocortin receptor 4 (P32245 whole entry): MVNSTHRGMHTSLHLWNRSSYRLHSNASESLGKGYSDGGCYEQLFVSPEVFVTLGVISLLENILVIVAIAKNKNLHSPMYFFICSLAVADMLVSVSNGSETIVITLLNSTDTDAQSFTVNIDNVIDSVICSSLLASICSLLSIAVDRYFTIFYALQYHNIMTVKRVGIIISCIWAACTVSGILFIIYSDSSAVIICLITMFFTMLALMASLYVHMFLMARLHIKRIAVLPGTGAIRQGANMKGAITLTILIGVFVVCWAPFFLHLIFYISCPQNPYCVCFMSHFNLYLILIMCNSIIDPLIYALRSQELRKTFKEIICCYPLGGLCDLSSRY
# [3] = system: J774.A1; assay: Inhibition of C5a-induced chemotaxis of mouse J774A.1 cells; format: functional, cell-based
# Procedure, shortened: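 Mouse J774A.1 cells; chemotaxis induced by C5a, inhibition measured and IC50 (µM) determined.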
# [4] = target: CYP3A4 (Homo sapiens, UniProt P08684); assay: Inhibition of CYP3A4 at 10 uM; format: ADME
# Chain of CYP3A4 (P08684 whole entry): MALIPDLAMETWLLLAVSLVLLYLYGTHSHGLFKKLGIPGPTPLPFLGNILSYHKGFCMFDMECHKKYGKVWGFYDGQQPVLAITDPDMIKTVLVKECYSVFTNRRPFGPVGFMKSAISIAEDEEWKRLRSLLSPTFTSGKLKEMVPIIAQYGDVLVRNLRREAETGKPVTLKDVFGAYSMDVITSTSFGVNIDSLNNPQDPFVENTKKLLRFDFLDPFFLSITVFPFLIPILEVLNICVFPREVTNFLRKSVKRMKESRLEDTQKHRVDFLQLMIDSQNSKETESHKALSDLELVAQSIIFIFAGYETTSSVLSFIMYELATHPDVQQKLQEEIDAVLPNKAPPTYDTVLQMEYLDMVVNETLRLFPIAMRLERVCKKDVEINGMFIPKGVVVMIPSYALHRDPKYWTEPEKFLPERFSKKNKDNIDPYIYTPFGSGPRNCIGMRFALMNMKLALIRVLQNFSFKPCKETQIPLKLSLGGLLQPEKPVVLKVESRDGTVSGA
# [5] = target: T2, Substance-K receptor (Homo sapiens, UniProt P21452); assay: Binding affinity to NK2 receptor
# T2 sequence (P21452 whole entry): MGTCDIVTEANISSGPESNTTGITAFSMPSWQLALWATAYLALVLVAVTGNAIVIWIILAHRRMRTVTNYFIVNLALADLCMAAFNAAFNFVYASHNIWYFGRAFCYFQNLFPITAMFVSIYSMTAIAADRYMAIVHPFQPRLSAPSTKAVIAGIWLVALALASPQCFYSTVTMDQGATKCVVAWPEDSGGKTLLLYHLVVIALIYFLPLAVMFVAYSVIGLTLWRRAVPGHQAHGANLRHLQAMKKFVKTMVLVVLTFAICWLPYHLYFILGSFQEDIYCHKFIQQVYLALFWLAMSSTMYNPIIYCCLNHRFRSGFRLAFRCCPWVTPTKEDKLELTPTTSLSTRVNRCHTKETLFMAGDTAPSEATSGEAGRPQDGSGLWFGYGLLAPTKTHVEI
# [6] = target: T3, C5a anaphylatoxin chemotactic receptor 1 (Homo sapiens, UniProt P21730); assay: Antagonist activity at human C5aR expressed in human PMN cells assessed as inhibition of glucosaminidase release; format: functional, cell-based
# T3 sequence (P21730 whole entry): T1 sequence (whole entry)
# [7] = target: T3, C5a anaphylatoxin chemotactic receptor 1; assay: Antagonist activity at human C5aR in CD88 transfected RBL cells assessed as inhibition of C5a-induced glucosaminidase release; format: functional, cell-based
# Procedure, shortened: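 Functional antagonism read as inhibition of glucosaminidase release stimulated by C5a from RBL cells transfected with CD88 (RBL+); IC50 in µM.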
# [8] = target: Vasopressin V1a receptor (Homo sapiens, UniProt P37288); assay: Binding affinity to V1a receptor
# Chain of Vasopressin V1a receptor (P37288 whole entry): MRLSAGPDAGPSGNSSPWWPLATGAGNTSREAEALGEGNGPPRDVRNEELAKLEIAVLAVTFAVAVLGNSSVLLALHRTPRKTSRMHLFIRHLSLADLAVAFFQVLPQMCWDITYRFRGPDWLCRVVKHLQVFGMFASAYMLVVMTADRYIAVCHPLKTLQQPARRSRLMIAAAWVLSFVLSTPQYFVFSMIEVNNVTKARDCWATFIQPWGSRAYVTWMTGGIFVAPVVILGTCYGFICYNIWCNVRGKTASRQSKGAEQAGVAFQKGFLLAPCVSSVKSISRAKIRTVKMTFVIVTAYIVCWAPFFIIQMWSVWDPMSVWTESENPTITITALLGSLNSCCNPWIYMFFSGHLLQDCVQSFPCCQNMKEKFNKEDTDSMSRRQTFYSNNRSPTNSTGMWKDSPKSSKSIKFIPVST
# [9] = target: Nociceptin receptor (Homo sapiens, UniProt P41146); assay: Binding affinity to ORL1 receptor
# Chain of Nociceptin receptor (P41146 whole entry): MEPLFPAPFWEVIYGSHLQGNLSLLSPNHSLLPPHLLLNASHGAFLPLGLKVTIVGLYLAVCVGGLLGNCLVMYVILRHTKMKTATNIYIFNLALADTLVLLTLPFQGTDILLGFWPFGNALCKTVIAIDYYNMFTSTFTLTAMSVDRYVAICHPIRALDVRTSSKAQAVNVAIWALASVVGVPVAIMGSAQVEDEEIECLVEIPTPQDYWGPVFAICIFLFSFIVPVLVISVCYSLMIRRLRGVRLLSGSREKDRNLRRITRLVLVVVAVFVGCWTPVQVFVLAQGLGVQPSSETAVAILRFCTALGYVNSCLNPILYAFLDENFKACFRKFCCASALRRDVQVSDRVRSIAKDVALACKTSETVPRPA
# [10] = target: T3, C5a anaphylatoxin chemotactic receptor 1; assay: Inhibition of C5a binding to human C5aR expressed in HEK293 cells; format: cell-based
# [11] = Stability in human liver microsome after 1 hr; format: ADME; settings: liver microsomes, read-out: Stability
# Procedure, shortened: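 Compound incubated with human liver microsomes, 1 h at 37 °C; read-out is % of parent remaining.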
Compound,Activity [1] [%],IC50 [7] [nM],remaining at 1 h [11] [%],further results
CC(=O)N[C@@H](Cc1ccccc1)C(=O)N[C@@H](CCCN)C(=O)N1CCC[C@H]1C(=O)N[C@H](CCC(C)C)C(=O)N[C@H](Cc1ccc(Cl)c(Cl)c1)C(=O)N[C@H](Cc1ccccc1)C(N)=O,7.2,,,
CC(=O)N[C@@H](Cc1ccccc1)C(=O)N[C@@H](CCCN)C(=O)N1CCC[C@H]1C(=O)N[C@H](CCC(C)C)C(=O)N[C@H](Cc1cccc(Cl)c1)C(=O)N[C@H](Cc1ccccc1)C(N)=O,1.2,,,
CC(C)CC[C@@H](NC(=O)[C@@H]1CCCN1C(=O)[C@H](CCCN)NC(=O)[C@H](Cc1ccccc1)NC(=O)[C@@H]1CC(=O)NC(=O)N1)C(=O)N[C@@H](Cc1ccc(F)cc1)C(=O)N[C@@H](Cc1ccccc1)C(N)=O,,39,80,IC50 [2]: 13000 nM; IC50 [3]: 420 nM; inhibition at 10 µM [4]: 38%; IC50 [5]: 710 nM; IC50 [6]: 41 nM; IC50 [8]: 740 nM; IC50 [9]: > 50000 nM; IC50 [10]: 111 nM
CC(=O)N[C@@H](Cc1ccccc1)C(=O)N[C@@H](CCCN)C(=O)N1CCC[C@H]1C(=O)N[C@H](CCC(C)C)C(=O)N[C@H](Cc1c[nH]c2ccccc12)C(=O)N[C@H](Cc1ccccc1)C(N)=O,0,,,
CC(=O)N[C@@H](Cc1ccccc1)C(=O)N[C@@H](CCCN)C(=O)N1CCC[C@H]1C(=O)N[C@H](CCC(C)C)C(=O)N[C@H](Cc1csc2ccccc12)C(=O)N[C@H](Cc1ccccc1)C(N)=O,0,,,
CC(=O)N[C@@H](Cc1ccccc1)C(=O)N[C@@H](CCCN)C(=O)N1CCC[C@H]1C(=O)N[C@@H](CCC(C)C)C(=O)N[C@H](Cc1ccc(F)cc1)C(=O)N[C@H](Cc1ccccc1)C(N)=O,0,,,
CC(=O)N[C@@H](Cc1ccccc1)C(=O)N[C@H]1CCCNC(=O)[C@H](CCCN=C(N)N)NC(=O)[C@H](Cc2c[nH]c3ccccc23)NC(=O)[C@@H](CC2CCCCC2)NC(=O)[C@@H]2CCCN2C1=O,,,10,IC50 [3]: 7100 nM; inhibition at 10 µM [4]: 77%
CC(C)CC[C@H](NC(=O)[C@@H]1CCCN1C(=O)[C@H](CCCN)NC(=O)[C@H](Cc1ccccc1)NC(=O)[C@@H]1CC(=O)NC(=O)N1)C(=O)N[C@@H](Cc1ccc(F)cc1)C(=O)N[C@H](Cc1ccccc1)C(N)=O,0,,,
CC(=O)N[C@@H](Cc1ccccc1)C(=O)N[C@@H](CCCN)C(=O)N1CCC[C@H]1C(=O)N[C@H](CCC(C)C)C(=O)N[C@@H](Cc1c[nH]c2ccccc12)C(=O)N[C@@H](Cc1ccccc1)C(N)=O,,63,37,
CC(=O)N[C@@H](Cc1ccccc1)C(=O)N[C@@H](CCCN)C(=O)N1CCC[C@H]1C(=O)N[C@H](CC1CCCCC1)C(=O)N[C@@H](Cc1c[nH]c2ccccc12)C(=O)N[C@@H](Cc1ccccc1)C(N)=O (HELM PEPTIDE1{[ac].F.[Orn].P.[O=C([C@@H](CC1CCCCC1)N[*:1])[*:2]].W.F.[am]}$$$$V2.0),,31,34,
